Assay results taken from PubChem BioAssay AID504538 (Southern Research Specialized Biocontainment Screening …, 2011).
Calls of active or inactive are those of the source. The rule behind the calls is not given here.

test system: not listed separately; test: T7 lysis protection in EV36 bacteria – E. coli EV36, T7 phage, set 2, counter-screen for bacterial capsule biogenesis inhibitors, dose response (AID 504538); details: E. coli EV36 T7 phage lysis, OD600 3 h; at 100 µM (top of the series)
Method in brief: (§1)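 Assay system: Escherichia coli EV36, K1 and K-12 hybrid strain | Buffer or medium: LB broth, overnight culture diluted 1:100 | Incubation: 1.5 h at 37 °C, then 3 h phage | Detection: Optical density at 600 nm, 3 h after phage infection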

**Q.** With COc1ccc(-c2cc(C(=O)O)c3ccccc3n2)cc1 as the molecule, how does the phage lysis inhibition read?
**A.** 102% (inactive)

**Q.** For N=C(N)SCCc1cccc(CCSC(=N)N)c1, which phage lysis inhibition is on record?
**A.** 99.9% (inactive)

**Q.** For O=C1c2c(O)ccc(O)c2C(=O)c2c(NCCNCCO)ccc(NCCNCCO)c21, which phage lysis inhibition is on record?
**A.** 140% (inactive)

**Q.** With O=C(Nc1cccc(C2=NCCN2)c1)Nc1cccc(C2=NCCN2)c1 as the molecule, how does the phage lysis inhibition read?
**A.** 88.6% (inactive)

**Q.** Which phage lysis inhibition does the source give for CCN(CC)c1ccc2c(-c3ccc(S(=O)(=O)O)cc3S(=O)(=O)O)c3ccc(=[N+](CC)CC)cc-3oc2c1 here?
**A.** 110% (inactive)

**Q.** Which phage lysis inhibition does the source give for Cc1cccc(-c2cc(C(=O)O)c3ccccc3n2)c1 here?
**A.** 102% (inactive)

test system: E. coli EV36 T7 phage lysis, OD600 3 h; test: as above; details: not given
Method in brief: as §1

**Q.** For COc1cc(/C=N/N=C(N)N)ccc1OCc1ccccc1Cl, which IC50 is on record?
**A.** 44 µM (inactive)

**Q.** With NC(N)=N/N=C/c1ccc(OCc2ccccc2)cc1 as the molecule, how does the IC50 read?
**A.** 45 µM (inactive)
